Results on 14 molecules are retold here after ChEMBL document CHEMBL1144157, “Synthesis of new 1-phenyl-3-{4-[(2E)-3-phenylprop-2-enoyl]phenyl}-thiourea and urea derivatives with anti-nociceptive activity” (2008).

Active and inactive are the calls of the source. Where only a bound is given, the exact number is not on record here.

The test system of test [1] is Mus musculus. As to the kind of experiment: Antinociceptive activity against formalin-induced paw pain in ip dosed Swiss mouse pretreated 30 mins before formalin challenge assessed after 0 to 5 mins. Format: functional. The conditions noted are these: for ED50: read-out: ID50 (the source's name). The essentials: (§1)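 Mice given compound (6–30 mg/kg, ip) or saline 30 min before intraplantar injection into the right hind paw of 20 µl 2.5% formalin (0.92% formaldehyde) in saline. Paw-licking time scored in a glass cylinder with a 45° mirror, 0–5 min (early phase) and 15–30 min (late phase). n = 6. ID50 as geometric mean with 95% confidence limits.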

In test [2] the test system is Mus musculus. The experiment in a line: Antinociceptive activity against capsaicin-induced paw pain in Swiss mouse assessed as maximal inhibition at 10 mg/kg, ip pretreated 30 mins before capsaicin challenge. Format: functional, organism-based. More on the design: dose 10 mg/kg.
Test [3] concerns Mus musculus. The experiment in a line: Antinociceptive activity against acetic acid-induced abdominal constrictions in Swiss mouse assessed as maximal inhibition at 10 mg/kg, ip pretreated 30 mins before acetic acid challenge. Type of test: functional. The conditions noted are these: Abdomen, route intraperitoneal. The essentials: (§2)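 Swiss mice (25–35 g), 10 ml/kg ip of compound (1–60 mg/kg) or 0.9% NaCl control, given 30 min before ip 0.6% acetic acid. Abdominal constrictions with hind-limb stretching counted cumulatively over 20 min, mice in separate glass funnels at 20–22 °C. Groups of six to eight. ID50 is the geometric mean with 95% confidence limits, found by graphical interpolation.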

Test [4] deals with Mus musculus. The experiment in a line: Antinociceptive activity against acetic acid-induced abdominal constrictions in po dosed Swiss mouse pretreated 30 mins before acetic acid challenge. Type of test: functional. The conditions noted are these: Abdomen, read-out: ID50 (the source's name). The procedure, abridged:
(§3)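 Oral pretreatment (50–200 mg/kg) of Swiss mice before ip 0.6% acetic acid. Writhing (abdominal contractions plus hind-limb stretching) counted cumulatively for 20 min at 20–22 °C. Six animals per group, mean ± s.e.m. ID50 with 95% confidence limits obtained by graphical interpolation.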

Test [5] has as its system Mus musculus. The experiment in a line: Antinociceptive activity against acetic acid-induced abdominal constrictions in ip dosed Swiss mouse pretreated 30 mins before acetic acid challenge. Type of test: functional. The conditions noted are these: Abdomen; for ED50: read-out: ID50 (the source's name). The procedure, abridged: as §2
The test system of test [6] is Mus musculus. As to the kind of experiment: Antinociceptive activity against formalin-induced paw pain in ip dosed Swiss mouse pretreated 30 mins before formalin challenge assessed after 15 to 30 mins. Format: functional. The conditions noted are these: for ED50: read-out: ID50 (the source's name). The essentials:
as §1

Test [7] concerns Mus musculus. As to the kind of experiment: Antinociceptive activity against glutamate-induced paw pain in ip dosed Swiss mouse pretreated 30 mins before glutamate challenge. The conditions noted are these: read-out: ID50 (the source's name). Format: functional. The procedure, abridged:
(§4)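 Mice treated ip (6–30 mg/kg) 30 min before intraplantar injection into the right hind paw of 20 µl glutamate in PBS (30 µmol/paw). Time spent licking or biting the paw timed over 0–15 min in glass cylinders. n = 6. ID50 reported with 95% confidence limits.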

The subject of test [8] is Mus musculus. As to the kind of experiment: Antinociceptive activity against formalin-induced paw pain in Swiss mouse assessed as maximal inhibition at 10 mg/kg, ip pretreated 30 mins before formalin challenge assessed after 15 to 30 mins. To be noted: route intraperitoneal. Format: functional. The procedure, abridged: as §1
The test system of test [9] is Mus musculus. As to the kind of experiment: Antinociceptive activity against formalin-induced paw pain in Swiss mouse assessed as maximal inhibition at 6 mg/kg, ip pretreated 30 mins before formalin challenge assessed after 15 to 30 mins. Type of test: functional. To be noted: route intraperitoneal. The procedure, abridged: as §1
In test [10] the test system is Mus musculus. As to the kind of experiment: Antinociceptive activity against glutamate-induced paw pain in Swiss mouse assessed as maximal inhibition at 10 mg/kg, ip pretreated 30 mins before glutamate challenge. Type of test: functional. To be noted: route intraperitoneal. The essentials:
as §4

Test [11] deals with Mus musculus. The experiment in a line: Antinociceptive activity against glutamate-induced paw pain in Swiss mouse assessed as maximal inhibition at 30 mg/kg, ip pretreated 30 mins before glutamate challenge. The conditions noted are these: route intraperitoneal. Format: functional. The essentials: as §4
Test [12] deals with Mus musculus. The experiment in a line: Antinociceptive activity against formalin-induced paw pain in Swiss mouse assessed as maximal inhibition at 10 mg/kg, ip pretreated 30 mins before formalin challenge assessed after 0 to 5 mins. Format: functional. To be noted: route intraperitoneal. The essentials: as §1
For test [13], the system named is Mus musculus. As to the kind of experiment: Antinociceptive activity against acetic acid-induced abdominal constrictions in Swiss mouse assessed as maximal inhibition at 50 mg/kg, po pretreated 30 mins before acetic acid challenge. Type of test: functional. The conditions noted are these: Abdomen. The procedure, abridged: as §3
The test system of test [14] is Mus musculus. As to the kind of experiment: Antinociceptive activity against formalin-induced paw pain in Swiss mouse assessed as maximal inhibition at 30 mg/kg, ip pretreated 30 mins before formalin challenge assessed after 0 to 5 mins. The conditions noted are these: route intraperitoneal. Type of test: functional. The essentials:
as §1

For test [15], the system named is Mus musculus. The experiment in a line: Antinociceptive activity against acetic acid-induced abdominal constrictions in Swiss mouse assessed as maximal inhibition at 100 mg/kg, po pretreated 30 mins before acetic acid challenge. To be noted: Abdomen. Format: functional. The procedure, abridged: as §3
Test [16] concerns Mus musculus. As to the kind of experiment: Antinociceptive activity against acetic acid-induced abdominal constrictions in Swiss mouse assessed as maximal inhibition at 200 mg/kg, po pretreated 30 mins before acetic acid challenge. Format: functional. To be noted: Abdomen. The procedure, abridged: as §3
In test [17] the test system is Mus musculus. As to the kind of experiment: Antinociceptive activity against heat-induced paw licking in Swiss mouse assessed as increase in licking latency period at 10 mg/kg, ip pretreated 30 mins before heat challenge by hot plate method. Type of test: functional, organism-based. The arrangement: dose 10 mg/kg. The essentials:
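Mice dosed ip (10 mg/kg), saline, or morphine sc, 30 min before placement on a plate held at 56 ± 1 °C. Latency to hind-paw licking, paw shaking or jumping recorded. Animals with baseline latency above 20 s excluded; cut-off 30 s. n = 6.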

Test [18] deals with Mus musculus. The experiment in a line: Antinociceptive activity against formalin-induced paw pain in Swiss mouse assessed as maximal inhibition at 30 mg/kg, ip pretreated 30 mins before formalin challenge assessed after 15 to 30 mins. Format: functional. To be noted: route intraperitoneal. The procedure, abridged:
as §1

Test [19] concerns Mus musculus. As to the kind of experiment: Antinociceptive activity against acetic acid-induced abdominal constrictions in Swiss mouse at 60 mg/kg, ip pretreated 30 mins before acetic acid challenge. Format: functional, organism-based. More on the design: dose 60 mg/kg. To be noted: Abdomen. The procedure, abridged:
as §2

Consider `CC(=O)Nc1ccc(O)cc1` [ACETAMINOPHEN], for which the result with Mus musculus [1] and in the test with Mus musculus [2] was inactive. Moreover, the inhibition in vivo at 10 mg/kg in the test with Mus musculus [3] is 38%. Besides, the ED50 in the test with Mus musculus [4] came out at 1140 µmol/kg.

As to `Cc1c(N(C)CS(=O)(=O)O)c(=O)n(-c2ccccc2)n1C` [DIPYRONE SODIUM], the values for the ED50 in the test on Mus musculus [1], with Mus musculus [5] and with Mus musculus [6] were 154 µmol/kg, 162 µmol/kg and 264 µmol/kg, respectively. The inhibition in vivo at 10 mg/kg with Mus musculus [3] was 33%.

For the molecule `O=C(/C=C/c1ccccc1)c1ccc(NC(=S)Nc2ccc(Cl)cc2)cc1`, the Activity entry in the test on Mus musculus [1], in the test with Mus musculus [5] and in the test with Mus musculus [6] was “Dose-dependent effect” each time. Further, the ED50 stood at 69.3 µmol/kg in the test with Mus musculus [1]; 3.03 µmol/kg with Mus musculus [5]; 62.1 µmol/kg in the test on Mus musculus [7]; 26.9 µmol/kg in the test with Mus musculus [6]; 378 µmol/kg in the test on Mus musculus [4]. The result in the test on Mus musculus [2] and with Mus musculus [17] was inactive. For the same molecule, the inhibition in vivo at 10 mg/kg is 62.6% in the test on Mus musculus [8], 42.6% with Mus musculus [10], 94.5% in the test with Mus musculus [3] and 37.8% in the test with Mus musculus [12]. In addition, the inhibition in vivo at 6 mg/kg in the test with Mus musculus [9] turned out to be 51%. Further, the inhibition in vivo at 30 mg/kg in the test with Mus musculus [11] was found to be 58.3%; in the test on Mus musculus [14], 53.9%; in the test on Mus musculus [18], 78.7%. Also, in the test on Mus musculus [13], the inhibition in vivo at 50 mg/kg is 23.5%. The inhibition in vivo at 100 mg/kg in the test on Mus musculus [15] was 43.4%. Also, the inhibition in vivo at 200 mg/kg with Mus musculus [16] amounted to 55%.

With `O=C(Nc1ccc(Cl)cc1)Nc1ccc(C(=O)/C=C/c2ccccc2)cc1`, in the test on Mus musculus [5], the Activity result is “Dose-dependent effect” and the ED50 was determined as 7.25 µmol/kg. Also, the inhibition in vivo at 10 mg/kg in the test with Mus musculus [3] amounted to 74.6%.

As for `COc1ccc(/C=C/C(=O)c2ccc(NC(=O)Nc3ccc(Cl)cc3)cc2)cc1`, in the test on Mus musculus [5], the Activity result is “Dose-dependent effect” and the ED50 was 31.1 µmol/kg. In the test with Mus musculus [3], the inhibition in vivo at 10 mg/kg is 84.4%.

In the case of `O=C(/C=C/c1ccc(Cl)cc1)c1ccc(NC(=S)Nc2ccc(Cl)cc2)cc1`, in the test on Mus musculus [5], the Activity entry was “Dose-dependent effect” and the ED50 worked out at 7.59 µmol/kg. Besides, in the test with Mus musculus [3], the inhibition in vivo at 10 mg/kg was 100%.

Turning to `Cc1ccc(/C=C/C(=O)c2ccc(NC(=S)Nc3ccc(Cl)cc3)cc2)cc1`, in the test on Mus musculus [5], the Activity result was “Dose-dependent effect” and the ED50 turned out to be 13.1 µmol/kg. For the same molecule, the inhibition in vivo at 10 mg/kg in the test on Mus musculus [3] was determined as 75.3%.

In the case of `O=C(/C=C/c1ccc(Cl)c(Cl)c1)c1ccc(NC(=S)Nc2ccc(Cl)cc2)cc1`, in the test with Mus musculus [5], the Activity result is “Dose-dependent effect” and the ED50 came to 6.15 µmol/kg. Also, the inhibition in vivo at 10 mg/kg in the test on Mus musculus [3] came to 97.5%.

In the case of `COc1ccc(/C=C/C(=O)c2ccc(NC(=S)Nc3ccc(Cl)cc3)cc2)cc1`, in the test with Mus musculus [5], the Activity entry is “Dose-dependent effect” and the ED50 was determined as 10.4 µmol/kg. In addition, the inhibition in vivo at 10 mg/kg in the test with Mus musculus [3] was found to be 92%.

For `O=C(O)Cc1ccccc1Nc1c(Cl)cccc1Cl` [DICLOFENAC], the values for the ED50 with Mus musculus [1] and with Mus musculus [6] were over 94 µmol/kg and 34.5 µmol/kg, respectively.

In the case of `O=C(Nc1ccc(Cl)cc1)Nc1ccc(C(=O)/C=C/c2ccc(Cl)c(Cl)c2)cc1`, in the test with Mus musculus [19], the outcome was inactive. In the test with Mus musculus [3], the inhibition in vivo at 10 mg/kg was 21.6%.

As to `O=C(Nc1ccc(Cl)cc1)Nc1ccc(C(=O)/C=C/c2ccc(Cl)cc2)cc1`, in the test on Mus musculus [5], the Activity entry was “Dose-dependent effect” and the ED50 worked out at 45.4 µmol/kg. In the test on Mus musculus [3], the inhibition in vivo at 10 mg/kg was 51%.

`Cc1ccc(/C=C/C(=O)c2ccc(NC(=O)Nc3ccc(Cl)cc3)cc2)cc1`: in the test on Mus musculus [5], the Activity result was “Dose-dependent effect” and the ED50 amounted to 39.7 µmol/kg. The inhibition in vivo at 10 mg/kg in the test with Mus musculus [3] was found to be 42.8%.

For `CC(=O)Oc1ccccc1C(=O)O` [ASPIRIN], the outcome in the test with Mus musculus [1] and with Mus musculus [2] was inactive. For the same molecule, the inhibition in vivo at 10 mg/kg in the test on Mus musculus [3] amounted to 35%. The ED50 in the test on Mus musculus [4] amounted to 605 µmol/kg.

Broadly, the inhibition in vivo is how much of the control response was suppressed.
